The test system of assay [1] is Ehrlich. Nature of the assay: Antitumor activity against mouse Ehrlich ascites carcinoma cells. The class given is functional, cell-based. The gist of the method: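 Ehrlich ascites carcinoma cell suspension was exposed to test compound at three levels (25, 50, 100) for 2 h. Nonviable cells were counted by trypan blue exclusion, using a 1:10 water dilution of a 1 g/100 ml dye stock. The IC50 was calculated against a saline control group. Doxorubicin served as positive control.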

Assay [2] concerns Ehrlich. The experiment in a line: Antitumor activity against mouse Ehrlich ascites carcinoma cells at 50 ug/ml relative to doxorubicin after 2 hrs. The class given is functional. In short, it runs like this: (§1)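 Ehrlich ascites carcinoma cell suspension was exposed to compound for 2 h. Percent nonviable cells was scored by trypan blue dye exclusion. Potency was calculated from the percentage change relative to doxorubicin, which served as reference. Data are means with SE. Treated and control tubes were compared by one-way ANOVA with Duncan's multiple range test.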

Assay [3] has as its system Ehrlich. Nature of the assay: Antitumor activity against mouse Ehrlich ascites carcinoma cells at 100 ug/ml relative to doxorubicin after 2 hrs. The class given is functional. In short, it runs like this:
as §1

Assay [4] has as its system Ehrlich. Nature of the assay: Antitumor activity against mouse Ehrlich ascites carcinoma cells at 25 ug/ml relative to doxorubicin after 2 hrs. The class given is functional. In short, it runs like this: as §1

The values below come from ChEMBL document CHEMBL1143141, “Regioselective synthesis and antitumor screening of some novel N-phenylpyrazole derivatives” (Bioorg Med Chem, 2008).

≈ marks a conversion by molar mass, not a printed value. Where only a bound is given, the exact number is not on record here.

Turning to `COc1cccc2c1C(=O)c1c(O)c3c(c(O)c1C2=O)C[C@@](O)(C(=O)CO)C[C@@H]3O[C@H]1C[C@H](N)[C@H](O)[C@H](C)O1` [DOXORUBICIN], 35 µg/mL (≈ 64.4 µM) corresponded to half-maximal inhibition in the assay with Ehrlich [1] (IC50). Besides, the Activity was 55% with Ehrlich [2], 100% in the assay on Ehrlich [3] and 20% with Ehrlich [4].

As to `CC(=O)c1nn(-c2ccc(C)cc2)cc1C(=O)c1c(C(=O)Nc2ccccc2)nn(-c2ccccc2)c1C`, the IC50 in the assay with Ehrlich [1] is greater than 100 µg/mL. In addition, the Activity in the assay on Ehrlich [2] worked out at 5%; with Ehrlich [3], 10%; in the assay with Ehrlich [4] it was 0%.

On to `CCOC(=O)c1nn(-c2ccccc2)cc1C(=O)c1c(C(=O)Nc2ccccc2)nn(-c2ccccc2)c1C`, for which, in the assay on Ehrlich [1], the IC50 is greater than 100 µg/mL. Besides, the Activity with Ehrlich [2] stood at 0%; with Ehrlich [3], 10%; in the assay with Ehrlich [4], 0%.

For `Cc1c(C(=O)c2cn(-c3ccccc3)nc2C(=O)Nc2ccccc2)c(C(=O)Nc2ccccc2)nn1-c1ccccc1`, the IC50 in the assay with Ehrlich [1] came out at 70 µg/mL (≈ 124 µM). The results for the Activity in the assay with Ehrlich [2], with Ehrlich [3] and in the assay with Ehrlich [4] were 20%, 35% and 5%, respectively.

Turning to `CC(=O)c1nn(-c2ccc(Br)cc2)cc1C(=O)c1c(C(=O)Nc2ccccc2)nn(-c2ccccc2)c1C`, the IC50 in the assay with Ehrlich [1] was greater than 100 µg/mL. The Activity in the assay on Ehrlich [2] was determined as 15%; in the assay on Ehrlich [3], 25%; with Ehrlich [4], 0%.

`Cc1c(C(=O)/C=C/N(C)C)c(C(=O)Nc2ccccc2)nn1-c1ccccc1` gave an IC50 in the assay with Ehrlich [1] greater than 100 µg/mL. For the same molecule, the Activity in the assay with Ehrlich [2] came out at 5%; in the assay on Ehrlich [3], 10%; with Ehrlich [4], 0%.

For `CCOC(=O)c1nn(-c2ccc([N+](=O)[O-])cc2)cc1C(=O)c1c(C(=O)Nc2ccccc2)nn(-c2ccccc2)c1C`, the Activity in the assay with Ehrlich [2], in the assay with Ehrlich [3] and with Ehrlich [4] was 0% throughout.

In turn, `CC(=O)c1nn(-c2ccccc2)cc1C(=O)c1c(C(=O)Nc2ccccc2)nn(-c2ccccc2)c1C` registered an IC50 in the assay with Ehrlich [1] greater than 100 µg/mL. Moreover, the results for the Activity in the assay with Ehrlich [2], in the assay with Ehrlich [3] and in the assay with Ehrlich [4] were 5%, 20% and 0%, respectively.

`CC(=O)c1nn(-c2cccc(C)c2)cc1C(=O)c1c(C(=O)Nc2ccccc2)nn(-c2ccccc2)c1C` displayed an IC50 in the assay on Ehrlich [1] of 100 µg/mL (≈ 199 µM). Also, the Activity in the assay with Ehrlich [2] is on record as 10%; with Ehrlich [3], 20%; in the assay on Ehrlich [4] it was 0%.

On to `CC(=O)c1c(C(=O)Nc2ccccc2)nn(-c2ccccc2)c1C`, for which the Activity in the assay with Ehrlich [2], in the assay on Ehrlich [3] and with Ehrlich [4] was 0% throughout.

`Cc1c(C(=O)c2cn(-c3ccccc3)nc2-c2ccccc2)c(C(=O)Nc2ccccc2)nn1-c1ccccc1`: the Activity with Ehrlich [2], with Ehrlich [3] and in the assay on Ehrlich [4] was 0% each time.

For `CCOC(=O)c1nn(-c2ccc(Br)cc2)cc1C(=O)c1c(C(=O)Nc2ccccc2)nn(-c2ccccc2)c1C`, in the assay with Ehrlich [1], the IC50 was greater than 100 µg/mL. The Activity with Ehrlich [2] stood at 10%; in the assay with Ehrlich [3], 20%; in the assay with Ehrlich [4], 0%.

As usually defined, the IC50 is the concentration that inhibits the measured activity by half. High values mean lower potency, low ones higher potency.
